# Hits are enriched below; roughly 4.5% of the tested compounds scored in any of these assays.
# OX1R antag-1: human HCRTR1 antagonism | 330,000 tested, 0.43% active | AID 434989 | CHO/OX1R cells, Fluo-8 calcium fluorescence, orexin A | O43613 | inhibition, % at 5 µM;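 active = inhibition above its plate's threshold, mean inhibition of all tested compounds on the plate plus 3 SD, cut at about 37% in these data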;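 note: 0% = orexin A challenge wells and 100% = SB-334867-A antagonist wells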
# Target sequence (O43613 whole entry, looked up): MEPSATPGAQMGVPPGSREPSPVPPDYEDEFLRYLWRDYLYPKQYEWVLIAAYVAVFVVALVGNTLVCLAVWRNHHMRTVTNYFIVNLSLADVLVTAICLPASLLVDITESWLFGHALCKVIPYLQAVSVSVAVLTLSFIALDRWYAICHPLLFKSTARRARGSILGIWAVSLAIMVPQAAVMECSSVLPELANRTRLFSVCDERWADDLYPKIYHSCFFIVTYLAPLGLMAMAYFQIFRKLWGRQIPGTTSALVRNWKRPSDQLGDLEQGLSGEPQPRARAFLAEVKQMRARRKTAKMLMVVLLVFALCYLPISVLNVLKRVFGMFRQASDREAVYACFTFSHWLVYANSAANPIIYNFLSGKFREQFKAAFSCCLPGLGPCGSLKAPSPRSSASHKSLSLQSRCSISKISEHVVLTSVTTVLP
# GPR7 antagonist: human neuropeptides B/W receptor 1 antagonism; P48145; GPR7-expressing cells, fluorescence antagonist assay; inhibition, % at 4.4 µM; 290,000 tested, 1.1% active; AID 1861; in the data active = inhibition above about 16%, passing the limit was not always enough;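 note: cells stimulated with the agonist NPW; 0% = agonist with vehicle and 100% = vehicle without agonist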
# Target sequence (P48145 whole entry, looked up): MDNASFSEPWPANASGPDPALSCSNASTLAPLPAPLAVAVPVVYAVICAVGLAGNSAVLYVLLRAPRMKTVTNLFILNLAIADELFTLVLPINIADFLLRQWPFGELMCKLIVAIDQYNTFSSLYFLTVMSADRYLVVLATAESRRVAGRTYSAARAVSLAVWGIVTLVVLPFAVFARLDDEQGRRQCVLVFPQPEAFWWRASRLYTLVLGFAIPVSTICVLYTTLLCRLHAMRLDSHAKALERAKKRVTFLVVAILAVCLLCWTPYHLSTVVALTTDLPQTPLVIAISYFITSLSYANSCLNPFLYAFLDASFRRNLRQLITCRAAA
# CHO parental Ca: signal in parental CHO cells, OX1R antagonist counter-screen; parental CHO-K1, ATP-induced calcium, Fluo-8 fluorescence; inhibition, % at 5.6 µM; 330,000 tested, 0.63% active;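 active = inhibition above that plate's mean sample inhibition plus 3 SD, cut at about 26% in these data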;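 note: 0% = ATP-challenged DMSO wells and 100% = DMSO wells without ATP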
#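 Material: parental CHO cells / Compound: single nominal dose of 5.6 µM per compound / Signal: Fluo-8 fluorescence / Replicates: singlicate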
# OX1R antag-2: antagonists of human orexin 1 receptor (OX1R) | O43613 | OX1R-expressing cells, FRET antagonist read-out | inhibition, % at 6.6 µM | 330,000 tested, 1.8% active; in the data active = inhibition mostly above about 38%, no sharp cut-off; inactive = mostly below about 40%;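 note: 0% = agonist challenge alone and 100% = reference antagonist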
# TAAR1 agonist: human TAAR1 agonism; 360,000 tested, 0.99% active; CHO RD-HGA16 TAAR1, Fluo-8 calcium fluorescence; vehicle wells 0%, saturating PEA agonist 100%; activation, % at 3 µM; Q96RJ0;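 active = activation above the mean activation of all test compounds in the run plus 3 SD, cut at about 38% in these data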
#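 test system = CHO RD-HGA16 cells carrying human TAAR1 plus Gα16 | schedule = 17-24 h seeding, 75 min 37 °C dye, 30 min RT | compound dosing = 3 µM single concentration | control set = DMSO and PEA EC100 | replicates = n 1 | signal = Fluo-8 fluorescence, 5 s baseline then 140 s kinetic read | measure = percent activation vs PEA EC100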
# TAAR1 antagonist: antagonists of human TAAR1; Q96RJ0; CHO RD-HGA16 TAAR1, Fluo-8 calcium fluorescence, antagonist; inhibition, % at 3 µM; 360,000 tested, 1.5% active; AID 624466;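 active = inhibition above a per-plate cutoff, the mean inhibition of test compounds on that plate plus 3 SD, cut at about 49% in these data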;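 note: 0% = DMSO plus EC80 beta-PEA response and 100% = DMSO alone without agonist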
#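 Material: RD-HGA16 CHO cells with stable hTAAR1 and Gα16; Dosing: single nominal final test compound concentration of 3 µM; Schedule: seeding 17-24 h prior, 75-min 37 °C, 30-min RT dye loading; Detection: kinetic Fluo-8 calcium fluorescence measurement; Measure: % inhibition from peak post-agonist over basal fluorescence ratio; Benchmarks: vehicle and agonist controls.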
# OX1R Ca confirm: confirmation of human orexin 1 receptor antagonists. shares compounds with OX1R antag-1. CHO/OX1R cells, orexin A calcium Fluo-8 fluorescence. inhibition, % at 5 µM. 1,100 tested, 38% active. AID 492963; in the data active = inhibition above about 29%;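 note: 0% = agonist challenge alone and 100% = reference antagonist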
# CHO Ca counter: counter-screen: parental CHO calcium response change, triplicate; inhibition, % at 5.6 µM; AID 492965; shares compounds with OX1R antag-1; parental CHO-K1, ATP-induced calcium, Fluo-8 fluorescence; 1,100 tested, 9.3% active;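 active = inhibition above a per-plate limit, the mean inhibition of that plate's test compounds plus 3 SD, cut at about 25% in these data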;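 note: 0% = ATP challenge with DMSO and 100% = DMSO without ATP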
# OX1R HTRF conf: confirmation of human orexin 1 receptor antagonists, HTRF format. shares compounds with OX1R antag-2. OX1R-expressing cells, HTRF antagonist assay. inhibition, % at 6.6 µM. 1,800 tested, 49% active. AID 492964; in the data active = inhibition above about 55%;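 note: CHO cells expressing OX1R stimulated with orexin A at about EC80; 0% = agonist challenge alone and 100% = reference antagonist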
# CHO-K1 HTRF cnt: counter-screen: parental CHO-K1 HTRF response; shares compounds with OX1R antag-2; parental CHO-K1 cells, HTRF counterscreen; inhibition, % at 6.6 µM; 1,800 tested, 48% active; AID 493232; in the data active = inhibition above about 17%;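 note: 0% = agonist challenge with vehicle and 100% = vehicle alone without agonist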
# nonsel antag count: nonselective antagonism, TAAR1 counter-screen; AID 651780; shares compounds with TAAR1 antagonist; counterscreen cell line, calcium fluorescence, antagonist mode; inhibition, % at 3 µM; 2,400 tested, 77% active; in the data active = inhibition above about 22%;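 note: CHO-Ga16 host cells stimulated with ATP at an EC80 level; 0% = agonist EC80 plus vehicle and 100% = vehicle without agonist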
# TAAR1 antag conf: confirmation of human TAAR1 antagonists. shares compounds with TAAR1 antagonist. 2,400 tested, 40% active. TAAR1-expressing cells, fluorescence antagonist read-out. AID 651785. inhibition, % at 3 µM; in the data active = inhibition above about 49%;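 note: CHO-Ga16 host cells challenged with agonist PEA near its EC80; 0% = agonist at EC80 plus vehicle and 100% = vehicle with no agonist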
# Ga16 ag counter: nonselective Ga16 agonist in TAAR1 antagonist counter-screen; activation, % at 3 µM; 2,400 tested, 18% active; Ga16-expressing cells, calcium fluorescence, agonist counterscreen; AID 651953; shares compounds with TAAR1 antagonist; in the data active = activation above about 12%;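 note: 0% = vehicle wells and 100% = saturating stimulus response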
# TAAR1 ag counter: activates human TAAR1 in antagonist counter-screen; shares compounds with TAAR1 antagonist; hTAAR1 cell line, fluorescence activation, agonist mode; activation, % at 3 µM; 2,400 tested, 2% active; in the data active = activation above about 37%;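 note: CHO cells stably expressing TAAR1 with calcium dye readout; 0% = DMSO vehicle and 100% = full agonist response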
# Active calls of the source: *; / = no result shown.
SMILES,OX1R antag-1,GPR7 antagonist,CHO parental Ca,OX1R antag-2,TAAR1 agonist,TAAR1 antagonist,OX1R Ca confirm,CHO Ca counter,OX1R HTRF conf,CHO-K1 HTRF cnt,others
O=[N+]([O-])c1ccc(N/N=C/c2ccccc2O)cc1,34,29,27,17,37,79*,24,17,/,/,nonsel antag count=27*;TAAR1 antag conf=84*;Ga16 ag counter=9;TAAR1 ag counter=52*
COc1ccc(S(=O)(=O)N2CCCC2C(=O)Nc2nc3c(s2)CCCC3)cc1 (stereo not drawn),45*,-11,-36,95*,1,1,44*,-5,88*,2,
COc1ccc(CNC(=O)C(c2ccc(C)o2)N(Cc2cccs2)C(=O)Cc2cccs2)cc1 (stereo not drawn),46*,-5,13,63,22,87*,9,-4,/,/,nonsel antag count=42*;TAAR1 antag conf=68*;Ga16 ag counter=11;TAAR1 ag counter=9
COc1cccc(NC(=S)N(CCC(C)C)C2CCN(C(C)=O)CC2)c1,-6,9,0,-5,0,8,/,/,/,/,
CCC[C@@H](NS(=O)(=O)c1ccc(C)cc1)C(=O)Oc1ccc2c3c(c(=O)oc2c1)CCC3,23,-10,24,6,8,90*,39*,-21,/,/,nonsel antag count=47*;TAAR1 antag conf=70*;Ga16 ag counter=11;TAAR1 ag counter=10
COc1ccc(N/C(=C\C(=O)c2ccccc2)c2ccccc2)cc1OC,/,/,/,/,-1,3,/,/,/,/,
COCCCC1CCN(C(=O)C2CCC(=O)N(Cc3ccccc3F)C2)CC1 (stereo not drawn),/,-8,/,/,-1,-13,/,/,/,/,
Cc1cc(Cl)ccc1OCCCC(=O)NCCN1C(=O)S/C(=C\c2cccnc2)C1=O,94*,-11,-25,114*,8,9,94*,-6,91*,10,
O=C(Nc1ccc2c(c1)N(S(=O)(=O)c1cccs1)CCC2)c1c(F)cccc1F,20,/,-3,69*,2,-41,37*,1,66*,3,
O=C(CCCN1C(=O)/C(=C/c2cccs2)SC1=S)Nc1cccc(O)c1,45*,5,2,67*,5,45,33*,7,59*,7,
COc1cccc2c1nc(C)c1cc(C)oc12,-14,-7,-29,23,11,-1,/,/,/,/,
CCOc1ccc(C(C(=O)NCC2CCCO2)N(C(=O)c2snc(C(N)=O)c2N)c2ccccc2F)cc1 (stereo not drawn),-7,-5,-13,22,24,47,/,/,/,/,
CCOc1ccc(-c2nnc(SCC(=O)Nc3ccc4c(c3)c3ccccc3n4CC)n2N)cc1,-17,7,-19,13,3,6,/,/,/,/,
Nc1nc(SCc2ccccc2)sc1C(=O)N1CCCCC1,/,/,/,/,11,-2,/,/,/,/,
CN1C(C)(C)CC(O)(C(=O)O)CC1(C)C,/,/,/,/,-1,-17,/,/,/,/,
NC(=O)[C@@H]1CCCCNc2c(F)cc([N+](=O)[O-])cc2C(=O)N[C@@H](CC(=O)O)C(=O)N[C@@H](CCC(=O)O)C(=O)N1,-14,-5,11,110*,/,/,/,/,34,33*,
CCc1nc2ccc(C(=O)N(C)Cc3ccccc3)cn2c1N(CC)CCN(C)C,/,/,/,/,3,-20,/,/,/,/,
CCOc1ccccc1C(=O)Nc1cc(OC)ccc1OC,61*,-10,-2,68*,2,16,3,-17,89*,-3,
O=C(Nc1ccc(F)cc1)c1nc(S(=O)(=O)Cc2ccccc2)ncc1Cl,30,16,26,34,-3,25,/,/,/,/,
CCN(CC)C(=O)c1ncn2c1C(=O)NC[C@@H]2C,/,/,/,/,1,-3,/,/,/,/,
O=C1CCN(CCCN2CCC(=O)NC2=S)C(=S)N1,/,/,/,/,1,-19,/,/,/,/,
O=C(Nc1cccc(Cl)c1)c1ccc(F)c(S(=O)(=O)NCc2ccc3c(c2)OCO3)c1,59*,0,-6,83*,6,0,48*,-1,76*,-6,
COc1ccc(-c2cn3c(C)c(C(=O)Nc4cccc(NC(C)=O)c4)sc3n2)cc1,30,-7,15,24,15,50*,12,-2,/,/,nonsel antag count=27*;TAAR1 antag conf=47;Ga16 ag counter=13*;TAAR1 ag counter=9
CC1(C(=O)OCC(=O)Nc2nc(-c3ccc(F)c(F)c3)cs2)CC1(Cl)Cl (stereo not drawn),28,7,18,32,4,88*,14,-2,/,/,nonsel antag count=49*;TAAR1 antag conf=76*;Ga16 ag counter=9;TAAR1 ag counter=3
Cc1ccnc(NC(=O)c2oc3ccccc3c2C)c1,51*,/,-10,96*,2,-12,49*,-9,91*,15,
C=CCCC[C@H]1OC(=O)[C@H](C)NC(=O)[C@H](C(C)C)NC(=O)[C@@H]2CCCN2C(=O)[C@H](Cc2ccccc2)OC(=O)[C@@H](C(C)C)N(C)C(=O)[C@H](C(C)C)NC(=O)C1(C)C,/,/,/,/,-3,-43,/,/,/,/,
CN1CCC/C1=C/C=C1\SC(=S)NC1=O,47,-2,32,80*,17,-4,33*,32*,55,98*,
COc1ccc(C2NC3=C(CCC3)C3(C#N)C4(N=C(N)C23C#N)OCCO4)cc1 (stereo not drawn),36,2,-8,40,9,13,3,-1,/,/,
COc1ccc(CNC(=O)c2ccc(-n3ccnc3)c3ccoc23)cc1OC,/,/,/,/,2,-3,/,/,/,/,
O=c1c2ccccc2nc(/C=C/c2ccccc2)n1CCCO,-24,-6,-19,15,7,9,/,/,/,/,
